The values below come from ChEMBL document CHEMBL1123927, “Leukotriene receptor antagonists. 2. The [[(tetrazol-5-ylaryl)oxy]methyl]acetophenone derivatives” (J Med Chem, 1987).

Structures are written as SMILES. The source made the active and inactive calls. No cut-off for these calls is given here.

For test [1], the target named is Cysteinyl leukotriene receptor (Cavia porcellus). In words: Inhibition of LTD4-induced contraction in guinea pig ileum.
The species entered for test [2] is Cavia porcellus. Nature of the test: Inhibition of LTD4-induced contraction in guinea pig ileum. Not active at highest concentration tested, 1 x 10 E-5 M. Format: functional. The method, boiled down: (§1)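 Isolated guinea pig ileum contracted with a submaximal concentration of LTD4. Two, three or four antagonist concentrations were tested on a single ileum. […] Alternatively, pKB was taken as -log of the antagonist concentration producing a twofold rightward shift of the LTD4 concentration-response curve.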

Test [3] is filed under the species Cavia porcellus. In words: Antagonist activity was evaluated against LTD4-induced contraction in guinea pig ileum. Type of test: functional. The settings on record: read-out: pA2 (converted). The method, boiled down: as §1
The species entered for test [4] is Cavia porcellus. In words: Inhibition of LTD4-induced contraction in guinea pig ileum. Not active at highest concentration tested, 3 x 10 E-6 M. Type of test: functional. The method in brief:
as §1

As to `CCCc1c(CSc2ccc(-c3nn[nH]n3)cc2)ccc(C(C)=O)c1O`, in test [1], the “-Log IC50” value stood at 7.7.
As to `CCc1c(COc2ccc(Cc3nnn[nH]3)cc2)ccc(C(C)=O)c1O`, the “-Log IC50” value in test [1] came to 7.9.
Same read-out and setting: as for `CCCc1c(COc2ccc(/C=C/c3nn[nH]n3)cc2)ccc(C(C)=O)c1O`, the figure is 7.4.
The same measure, in the same setting: in the case of `CCCc1c(COc2ccc(-c3nn[nH]n3)cc2)ccc(C(C)=O)c1O` it was 8; in that of `CCCc1c(COc2ccc(Cc3nnn[nH]3)cc2)ccc(C(C)=O)c1OC`, 6.3.
Regarding `CCCc1c(COc2ccc(Cc3nnn[nH]3)cc2)ccc(/C(C)=N\O)c1O`, the “-Log IC50” value in test [1] was 5.8.
On to `CCCc1c(COc2ccc(-c3nn[nH]n3)cc2)ccc(C(=O)c2ccccc2)c1O`, for which, in test [2], the “-Log IC50” value was “inactive”.
Turning to `CCCc1c(COc2ccc(Cc3nnn[nH]3)cc2)ccc(C(C)=O)c1O` [LY-163443], the “-Log IC50” value in test [1] amounted to 8.
The same measure, in the same setting: as for `CCCc1c(COc2cccc(OCc3nn[nH]n3)c2)ccc(C(C)=O)c1O`, the figure is 8.
Take `CCCc1c(COc2ccc(Cc3nnnn3C)cc2)ccc(C(C)=O)c1O`: the “-Log IC50” value in test [2] was “inactive”.
For `CCCCc1c(COc2ccc(-c3nn[nH]n3)cc2)ccc(C(C)=O)c1O`, the “-Log IC50” value in test [1] is reported as 7.9.
`CCCc1c(COc2ccc(CCc3nnn[nH]3)cc2)ccc(C(C)=O)c1O`: the “-Log IC50” value in test [1] is reported as 8.1.
Still for that read-out and setting: in the case of `CCCc1c(COc2ccc(C(C)c3nnn[nH]3)cc2)ccc(C(C)=O)c1O` (stereo unspecified) it was 7.9.
As for `CCCc1c(COc2ccc(CCCc3nnn[nH]3)cc2)ccc(C(C)=O)c1O`, the “-Log IC50” value in test [1] was 7.3.
Still for that read-out and setting: in the case of `CCCc1c(CSCc2ccc(-c3nn[nH]n3)cc2)ccc(C(C)=O)c1O` it was 6.5; in that of `CCCCc1c(COc2ccc(Cc3nnn[nH]3)cc2)ccc(C(C)=O)c1O`, 7.8; in that of `CCCc1c(OCc2ccc(-c3nn[nH]n3)cc2)ccc(C(C)=O)c1O`, 7.
Still for that read-out and setting: in the case of `CCCc1c(COc2cccc(Cc3nnn[nH]3)c2)ccc(C(C)=O)c1O` it was 7.
Turning to `CCCc1c(OCCCCc2nnn[nH]2)ccc(C(C)=O)c1O` [TOMELUKAST], the Kb in test [3] is 63.1 nM.
Take `CC(=O)c1ccc(COc2ccc(-c3nn[nH]n3)cc2)c(C)c1O`: in test [1], the “-Log IC50” value is 7.
With `CCCc1c(COCCOc2ccc(-c3nn[nH]n3)cc2)ccc(C(C)=O)c1O`, in test [1], the “-Log IC50” value turned out to be 7.3.
On the same count and under the same terms, as for `CCCc1c(COc2ccc(OCc3nn[nH]n3)cc2)ccc(C(C)=O)c1O`, the figure is 7.8.
Still for that read-out and setting: in the case of `CCCc1c(COc2ccccc2Cc2nnn[nH]2)ccc(C(C)=O)c1O` it was 6.2; in that of `CCCc1c(COc2ccc(-c3nn[nH]n3)cc2)ccc(C=O)c1O`, 6.4; in that of `CCCc1c(COc2ccc(Cc3nnn(C)n3)cc2)ccc(C(C)=O)c1O`, 6.2.
Same read-out and setting: in the case of `CC(=O)c1ccc(COc2ccc(Cc3nnn[nH]3)cc2)c(CC(C)C)c1O` it was 7.7.
For the molecule `CCCc1c(COc2ccc(Cc3nnn[nH]3)cc2)ccc(C(=O)CC)c1O`, in test [1], the “-Log IC50” value is 7.
On to `CC(=O)c1ccc(COc2ccc(Cc3nnn[nH]3)cc2)cc1O`, for which, in test [4], the “-Log IC50” value is “inactive”.
`CCCc1c(COCCOc2ccc(Cc3nnn[nH]3)cc2)ccc(C(C)=O)c1O`: the “-Log IC50” value in test [1] is recorded as 7.
Regarding `CCc1c(COc2ccc(-c3nn[nH]n3)cc2)ccc(C(C)=O)c1O`, the “-Log IC50” value in test [1] is given as 7.9.
The same measure, in the same setting: in the case of `CCCc1c(CNc2ccc(Cc3nnn[nH]3)cc2)ccc(C(C)=O)c1O` it was 7.5.
